According to the RNAGym collection of RNA variant scans (doi:10.1126/science.aae0568):
This sample holds only a part of the variants without activity.

B1: tRNA (parent)
chain: GUUCCGUUGGCGUAAUGGUAACGCGUCUCCCUCCUAAGGAGAAGACUGCGGGUUCGAGUCCCGUACGGAACG

Variants of: B1
Experiment: yeast fitness relative to wild type (ratio to wild type); higher = fitter; tRNA-Arg(CCU), competitive growth, 37 C, YPD
Method in brief: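 Genotype frequency changes were the basis for Darwinian fitness relative to wild type. The frequencies came from 100-nucleotide paired-end sequencing of gene amplicons from the start population and each end population of pooled yeast strains with tRNA-Arg(CCU) gene variants at the native locus. Competition ran in YPD at 37°C for 24 hours in six replicates, genotypes needed ≥ 100 starting reads, and estimates < 0.5 were set to 0.5.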

Variant	yeast fitness
C4U C46G A70C	1.01
C4U C46G C55U	0.576
C4U C46G C66G	0.539
C4U C46G G51A G52A	≤ 0.5
C4U C46U	1.01
C4U C46U A70G	0.772
C4U C46U C62U	0.806
C4U C49A A65U	0.583
C4U C49G	0.874
C4U C49G A57C	≤ 0.5
C4U C49G A70G	0.602
C4U C49G G50C	≤ 0.5
C4U C49G G68A A70C	0.606
C4U C49U C55A	≤ 0.5
C4U C49U C61G	0.594
C4U C49U G58C	0.782
C4U C49U U64A	0.589
C4U C55A	0.701
C4U C55A U64A A65U	≤ 0.5
C4U C55G	0.636
C4U C55G A65G	≤ 0.5

Variant	yeast fitness
C4U C55G A65G C66G	≤ 0.5
C4U C55U A57U	0.536
C4U C55U A69U	0.745
C4U C55U C61U	0.673
C4U C55U U59G	0.587
C4U C60A	0.532
C4U C60G	0.671
C4U C60G A69C	0.52
C4U C60G C61U G68A	≤ 0.5
C4U C60G G67A	≤ 0.5
C4U C61A	0.667
C4U C61G	0.63
C4U C61G C62A	≤ 0.5
C4U C61G C62G	≤ 0.5
C4U C61G C66U A69U	≤ 0.5
C4U C62A	0.85
C4U C62G	0.808
C4U C62G G67A	≤ 0.5
C4U C62U	0.992
C4U C66G	0.75
C4U C66G A70U	0.608

Variant	yeast fitness
C4U C66U A69U	0.677
C4U C66U A70C	0.83
C4U G6A A14C A65C	≤ 0.5
C4U G6A A20C C60G A65U A69G	≤ 0.5
C4U G6A A36C C46U	≤ 0.5
C4U G6A A42C C66U	≤ 0.5
C4U G6A C31U C34U	≤ 0.5
C4U G6A C49U	0.706
C4U G6A C61A	≤ 0.5
C4U G6A C62G	0.54
C4U G6A G25A U32C	≤ 0.5
C4U G6C A14C C24G A45C A57C C61U	≤ 0.5
C4U G6C A14U C24G C66U	≤ 0.5
C4U G6C A14U C24G G58C	0.531
C4U G6C C30G C60U	0.546
C4U G9A A15U A20C C27A A65U	0.768
C4U G9A A40U	1.05
C4U G9A A57G	0.61
C4U G9A C11U C34A	≤ 0.5
C4U G9A C11U C34A C55A A65C	≤ 0.5
C4U G9A C22G A42U U64A G67A	0.58

Variant	yeast fitness
C4U G9A C22G C24U A42U U64A G67A	0.572
C4U G9A C24G A37C G41A A57U	≤ 0.5
C4U G9A C24G C29G G67A	≤ 0.5
C4U G9A C27G U32A G52A	≤ 0.5
C4U G9A C29A U53A	≤ 0.5
C4U G9A C29U	0.567
C4U G9A C33G	0.639
C4U G9A C33G G67A	≤ 0.5
C4U G9A G68A	0.968
C4U G9C A45G C61A	≤ 0.5
C4U G9C C24U C30G G51A C60U G67A	≤ 0.5
C4U G9C C33G C49A A70G	≤ 0.5
C4U G9C C61A A69C	≤ 0.5
C4U G9C C61G	≤ 0.5
C4U G9C G18A C29G C31U U32C G50C	≤ 0.5
C4U G10A A15C	0.551
C4U G10A A36U	≤ 0.5
C4U G10A C22U	≤ 0.5
C4U G10A C24U	0.98
C4U G10A C24U A69C	0.769
C4U G10A C24U A69U	0.838
